According to ChEMBL document CHEMBL4680165, “β-Lactams with antiproliferative and antiapoptotic activity in breast and chemoresistant colon cancer cells” (Eur J Med Chem, 2020):

Assays:
[1] = system: UDP-glucuronosyltransferases (UGTs); test: Metabolic stability in human liver microsomes assessed as UGT-mediated N-glucuronidation by measuring intrinsic clearance at 3 uM measured up to 45 mins by LC-MS/MS analysis; assay type: ADME; settings: microsomes, 0.75 h, 3 µM
Outline: (§1)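 Pooled human liver microsomes (0.5 mg/mL protein final) with alamethicin (25 µg/mg) in 0.1 M phosphate pH 7.4, compound 3 µM final (0.25% DMSO), preincubated 37 °C. Reaction started with UDPGA (1 mM final). Sampled at 0, 5, 15, 30, 45 min into methanol, analysed by LC-MS/MS. Minus-UDPGA control run 45 min. Single incubations; t½ and CLint taken from the elimination rate constant.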

HCC 2998 = test: Antiproliferative activity against human HCC-2998 cells assessed as cell growth inhibition; assay type: functional
Outline: (§2)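 NCI 60 cell line screen. Five concentrations (100, 10, 1, 0.1 and 0.01 µM) with 48 h drug exposure. GI50 is the molar concentration giving 50% growth inhibition; TGI and LC50 were also derived.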

[2] = Antiproliferative activity against human NCI-H332M cells assessed as cell growth inhibition; assay type: functional; outline: as §2
MCF7 [3] = test: Antiproliferative activity against human MCF7 cells assessed as reduction in cell viability after 72 hrs by alamar blue assay; assay type: functional, cell-based; settings: MCF7, 72 h
Outline: (§3)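 Cells seeded at 5 x 10^3/well (MCF-7) or 1 x 10^4/well (HT-29, HEK-293T) and treated after 24 h with serial dilutions (0.001-100 µM) in 1% v/v ethanol vehicle. Alamar Blue 10% v/v added at 72 h, then 3-5 h at 37 °C in the dark; fluorescence ex 530/em 590 nm. Viability relative to vehicle; IC50 from dose-response curves; mean of three experiments in triplicate.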

TK-10 = test: Antiproliferative activity against human TK-10 cells assessed as cell growth inhibition; assay type: functional
Outline: (§4)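 NCI60 cell line screen: cells exposed for 48 h to five concentrations (100, 10, 1, 0.1 and 0.01 µM). GI50 is the molar concentration giving 50% growth inhibition; TGI and LC50 were also determined.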

HCT-15 = test: Antiproliferative activity against human HCT-15 cells assessed as cell growth inhibition; assay type: functional; outline: as §2
SN12C = test: Antiproliferative activity against human SN12C cells assessed as cell growth inhibition; assay type: functional; outline: as §4
U-251 = test: Antiproliferative activity against human U251 cells assessed as cell growth inhibition; assay type: functional; outline: as §4
NCI-H460 = test: Antiproliferative activity against human NCI-H460 cells assessed as cell growth inhibition; assay type: functional; outline: as §2
HOP-62 = test: Antiproliferative activity against human HOP-62 cells assessed as cell growth inhibition; assay type: functional; outline: as §2
SK-MEL-5 = test: Antiproliferative activity against human SK-MEL-5 cells assessed as cell growth inhibition; assay type: functional; outline: as §4
[4] = Selectivity index, ratio of IC50 for human MCF7 cells to IC50 for human HT-29 cells assessed as reduction in cell viability after 72 hrs by alamar blue assay; assay type: functional
CAKI-1 = test: Antiproliferative activity against human […] cells assessed as cell growth inhibition; assay type: functional; outline: as §2
HT-29 [5] = test: Antiproliferative activity against human HT-29 cells assessed as cell growth inhibition; assay type: functional; outline: as §2
LOX IMVI = test: Antiproliferative activity against human LOX IMVI cells assessed as cell growth inhibition; assay type: functional; outline: as §2
HCT-116 = test: Antiproliferative activity against human HCT-116 cells assessed as cell growth inhibition; assay type: functional; outline: as §2
UACC-62 = test: Antiproliferative activity against human UACC-62 cells assessed as cell growth inhibition; assay type: functional; outline: as §4
OVCAR-8 = test: Antiproliferative activity against human OVCAR-8 cells assessed as cell growth inhibition; assay type: functional; outline: as §2
OVCAR-4 = test: Antiproliferative activity against human OVCAR-4 cells assessed as cell growth inhibition; assay type: functional; outline: as §2
MCF7 [6] = test: Antiproliferative activity against human MCF7 cells assessed as cell growth inhibition; assay type: functional; outline: as §2
HT-29 [7] = test: Antiproliferative activity against human HT-29 cells assessed as reduction in cell viability after 72 hrs by alamar blue assay; assay type: functional, cell-based; settings: HT-29, 72 h; outline: as §3
[8] = system: UDP-glucuronosyltransferases (UGTs); test: Metabolic stability in human liver microsomes assessed as UGT-mediated N-glucuronidation by measuring half life at 3 uM measured up to 45 mins by LC-MS/MS analysis; assay type: ADME; settings: microsomes, 0.75 h, 3 µM; outline: as §1
SK-MEL-28 = test: Antiproliferative activity against human SK-MEL-28 cells assessed as cell growth inhibition; assay type: functional; outline: as §4
NCI-H23 = test: Antiproliferative activity against human NCI-H23 cells assessed as cell growth inhibition; assay type: functional; outline: as §2
M14 = test: Antiproliferative activity against human M14 cells assessed as cell growth inhibition; assay type: functional; outline: as §2
NCI-H522 = test: Antiproliferative activity against human […] cells assessed as cell growth inhibition; assay type: functional; outline: as §2
MOLT-4 = test: Antiproliferative activity against human MOLT-4 cells assessed as cell growth inhibition; assay type: functional; outline: as §2
EKVX = test: Antiproliferative activity against human EKVX cells assessed as cell growth inhibition; assay type: functional; outline: as §2
SF-539 = test: Antiproliferative activity against human SF539 cells assessed as cell growth inhibition; assay type: functional; outline: as §4
BT-549 = test: Antiproliferative activity against human BT-549 cells assessed as cell growth inhibition; assay type: functional; outline: as §2
SF-295 = test: Antiproliferative activity against human SF295 cells assessed as cell growth inhibition; assay type: functional; outline: as §2
SR = test: Antiproliferative activity against human SR cells assessed as cell growth inhibition; assay type: functional; outline: as §4
OVCAR-3 = test: Antiproliferative activity against human OVCAR-3 cells assessed as cell growth inhibition; assay type: functional; outline: as §2
SNB-75 = test: Antiproliferative activity against human SNB-75 cells assessed as cell growth inhibition; assay type: functional; outline: as §4
KM12 = test: Antiproliferative activity against human KM12 cells assessed as cell growth inhibition; assay type: functional; outline: as §2
HL-60 = test: Antiproliferative activity against human HL60 cells assessed as cell growth inhibition; assay type: functional; outline: as §2
MDA-MB-435 = test: Antiproliferative activity against human MDA-MB-435 cells assessed as cell growth inhibition; assay type: functional; outline: as §2
IGROV-1 = test: Antiproliferative activity against human IGROV-1 cells assessed as cell growth inhibition; assay type: functional; outline: as §2
ACHN = test: Antiproliferative activity against human ACHN cells assessed as cell growth inhibition; assay type: functional; outline: as §2
MDA-MB-468 = test: Antiproliferative activity against human MDA-MB-468 cells assessed as cell growth inhibition; assay type: functional; outline: as §2
NCI-H226 = test: Antiproliferative activity against human NCI-H226 cells assessed as cell growth inhibition; assay type: functional; outline: as §2
A498 = test: Antiproliferative activity against human A498 cells assessed as cell growth inhibition; assay type: functional; outline: as §2
T47D = test: Antiproliferative activity against human T47D cells assessed as cell growth inhibition; assay type: functional; outline: as §4
Malme-3M = test: Antiproliferative activity against human Malme-3M cells assessed as cell growth inhibition; assay type: functional; outline: as §2
RPMI-8226 = test: Antiproliferative activity against human RPMI-8226 cells assessed as cell growth inhibition; assay type: functional; outline: as §2
SNB-19 = test: Antiproliferative activity against human SNB-19 cells assessed as cell growth inhibition; assay type: functional; outline: as §4
K562 = test: Antiproliferative activity against human K-562 cells assessed as cell growth inhibition; assay type: functional; outline: as §2
UO-31 = test: Antiproliferative activity against human UO-31 cells assessed as cell growth inhibition; assay type: functional; outline: as §4
DU-145 = test: Antiproliferative activity against human DU-145 cells assessed as cell growth inhibition; assay type: functional; outline: as §2
OVCAR-5 = test: Antiproliferative activity against human OVCAR-5 cells assessed as cell growth inhibition; assay type: functional; outline: as §2
786-0 = test: Antiproliferative activity against human 786-0 cells assessed as cell growth inhibition; assay type: functional; outline: as §2
COLO 205 = test: Antiproliferative activity against human COLO 205 cells assessed as cell growth inhibition; assay type: functional; outline: as §2
A549 = test: Antiproliferative activity against human A549 cells assessed as cell growth inhibition; assay type: functional; outline: as §2
SW-620 = test: Antiproliferative activity against human SW-620 cells assessed as cell growth inhibition; assay type: functional; outline: as §4
Hs-578T = test: Antiproliferative activity against human Hs-578T cells assessed as cell growth inhibition; assay type: functional; outline: as §2
HOP-92 = test: Antiproliferative activity against human HOP-92 cells assessed as cell growth inhibition; assay type: functional; outline: as §2
CCRF-CEM = test: Antiproliferative activity against human CCRF-CEM cells assessed as cell growth inhibition; assay type: functional; outline: as §2
SK-OV-3 = test: Antiproliferative activity against human SK-OV-3 cells assessed as cell growth inhibition; assay type: functional; outline: as §4
PC-3 = test: Antiproliferative activity against human PC-3 cells assessed as cell growth inhibition; assay type: functional; outline: as §2
SK-MEL-2 = test: Antiproliferative activity against human SK-MEL-2 cells assessed as cell growth inhibition; assay type: functional; outline: as §4
MDA-MB-231 = test: Antiproliferative activity against human MDA-MB-231 cells assessed as cell growth inhibition; assay type: functional; outline: as §2
SF-268 = test: Antiproliferative activity against human SF-268 cells assessed as cell growth inhibition; assay type: functional; outline: as §2
NCI/ADR-RES = test: Antiproliferative activity against human NCI/ADR-RES cells assessed as cell growth inhibition; assay type: functional; outline: as §2

## COc1ccc([C@H]2[C@H](c3ccccc3)C(=O)N2c2cc(OC)c(OC)c(OC)c2)cc1F
[1]
  CLH: 0.98 µL/min/mg
HCC 2998
  GI50: 39.4 nM
[2]
  GI50: 68.7 nM
MCF7 [3]
  IC50: 17 nM
TK-10
  GI50: 1680 nM
HCT-15
  GI50: 33.6 nM
SN12C
  GI50: 56.1 nM
U-251
  GI50: 35.9 nM
NCI-H460
  GI50: 34.4 nM
HOP-62
  GI50: 37.9 nM
SK-MEL-5
  GI50: 27.1 nM
[4]
  Ratio IC50: 1.88
CAKI-1
  GI50: 33.2 nM
HT-29 [5]
  GI50: 26 nM
LOX IMVI
  GI50: 29.6 nM
HCT-116
  GI50: 32.4 nM
UACC-62
  GI50: 54.3 nM
OVCAR-8
  GI50: 34.4 nM
OVCAR-4
  GI50: 87.1 nM
MCF7 [6]
  GI50: 29.6 nM
HT-29 [7]
  IC50: 9 nM
[8]
  t1/2: 23.5 h
SK-MEL-28
  GI50: 1370 nM
NCI-H23
  GI50: 48.9 nM
M14
  GI50: 22.6 nM
NCI-H522
  GI50: 18.6 nM
MOLT-4
  GI50: 38.1 nM
EKVX
  GI50: 77.6 nM
SF-539
  GI50: 23.4 nM
BT-549
  GI50: 26.6 nM
SF-295
  GI50: 29 nM
SR
  GI50: 37.3 nM
OVCAR-3
  GI50: 28 nM
SNB-75
  GI50: 31.4 nM
KM12
  GI50: 33.1 nM
HL-60
  GI50: 22.3 nM
MDA-MB-435
  GI50: 18.7 nM
IGROV-1
  GI50: 42.8 nM
ACHN
  GI50: 44 nM
MDA-MB-468
  GI50: 28.7 nM
NCI-H226
  GI50: 35 nM
A498
  GI50: 27 nM
T47D
  GI50: > 100000 nM
Malme-3M
  GI50: > 100000 nM
RPMI-8226
  GI50: 41.3 nM
SNB-19
  GI50: 49.9 nM
K562
  GI50: 32.1 nM
UO-31
  GI50: 77.1 nM
DU-145
  GI50: 35.4 nM
OVCAR-5
  GI50: 51.7 nM
786-0
  GI50: 31.4 nM
COLO 205
  GI50: 19.4 nM
A549
  GI50: 36.8 nM
SW-620
  GI50: 41.9 nM
Hs-578T
  GI50: 43.4 nM
HOP-92
  GI50: 2840 nM
CCRF-CEM
  GI50: 36.1 nM
SK-OV-3
  GI50: 34.8 nM
PC-3
  GI50: 40.3 nM
SK-MEL-2
  GI50: 35.4 nM
MDA-MB-231
  GI50: 45.2 nM
SF-268
  GI50: 44.3 nM
NCI/ADR-RES
  GI50: 39.4 nM
